Laboratory results as given in ChEMBL document CHEMBL4257584, “Sterol 14α-Demethylase Structure-Based Optimization of Drug Candidates for Human Infections with the Protozoan Trypanosomatidae” (J Med Chem, 2018).
Active and inactive are the calls of the source. The calls are words filed in the database; no cut-off is given here.

How the values were obtained:
Mus musculus [1] = assay: Toxicity in Swiss Webster mouse at 200 mg/kg, po administered as single dose measured after 48 hrs measured at 48 hrs post dose; format: organism-based; conditions: in vivo
In short: (§1)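 Swiss Webster mice (21–23 g, n=3) get a single oral 200 mg/kg dose, given as in the PK study. They are inspected for toxic and sub-toxic signs per OECD guidelines (behaviour, motility, neurological state, skin, fur), and body weight is tracked 0–48 h. At 48 h, mice are euthanized and organ weights are normalized to body weight. Blood is taken for haematology and plasma biochemistry.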

[2] = Intrinsic clearance in Sprague-Dawley rat liver microsomes at 1 uM preincubated for 5 mins followed by NADPH addition and measured after 45 mins by LC/MS/MS analysis; format: ADME, microsome; conditions: read-out: CLH
[3] = Hepatic clearance in CD1 mouse liver microsomes at 1 uM preincubated for 5 mins followed by NADPH addition and measured after 45 mins by LC/MS/MS analysis; format: ADME, microsome
[4] = Drug uptake in BALB/c mouse heart at 25 mg/kg, po via gavage measured after 4 hrs post dose by […]; format: ADME, organism-based; conditions: read-out: Drug uptake
In short: (§2)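 BALB/c mice get a single oral gavage dose of 25 mg/kg; tissues are collected 4 h post-dose. About 100 mg tissue is diluted 5-fold in PBS and homogenized. Homogenate is extracted as for plasma (ketoconazole internal standard, acetonitrile extraction) and quantified by HPLC-UV at 291 nm, 0.1 μM detection limit, n=2.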

[5] = Half life in CD1 mouse liver microsomes at 1 uM preincubated for 5 mins followed by NADPH addition and measured by LC/MS/MS analysis; format: ADME, microsome; conditions: mouse, microsomes, 1 µM
[6] = Maximum plasma concentration in BALB/c mouse at 25 mg/kg, po via gavage by […]; format: ADME, organism-based; parameters: dose 25 mg/kg, route oral
In short: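 Single oral gavage dose of 25 mg/kg in BALB/c mice; blood sampled at 1, 2, 4, 6, 10, 16, 24 h. Plasma is diluted in PBS with ketoconazole internal standard, extracted with 80% acetonitrile, dried and redissolved. Analysed by reversed-phase HPLC with UV at 291/250 nm, 0.1 μM detection limit. Lifetime is time until undetectable.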

[7] = Half life in human liver microsomes at 1 uM preincubated for 5 mins followed by NADPH addition and measured by LC/MS/MS analysis; format: ADME, microsome; conditions: microsomes, 1 µM
[8] = Drug uptake in BALB/c mouse liver at 25 mg/kg, po via gavage measured after 4 hrs post dose by […]; format: ADME, organism-based; conditions: read-out: Drug uptake; in short: as §2
Trypanosoma cruzi [9] = assay: Antiparasitic activity against GFP-expressing Trypanosoma cruzi Tulahuen amastigote formss infected in cardiomyocytes assessed as reduction in rate of parasite multiplication within infected cardiomyocytes measured at 72 hrs post infection by fluorescence microscopy; format: functional, organism-based
In short: (§3)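 GFP-expressing trypomastigotes (Tulahuen or Y strain) infect cardiomyocyte monolayers at 10 parasites per cell, in DMEM + 10% FBS. Unbound parasites are washed off. At 24 h of infection, inhibitors at 0.5–25 nM in DMSO/DMEM are added and cultured 48 h. Read-out is at 72 h post-infection as GFP fluorescence (RFU) after PBS wash; microscopy uses paraformaldehyde fixation, DAPI and phalloidin stain. Triplicate.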

Mus musculus [10] = assay: Toxicity in Swiss Webster mouse assessed as effect on motility at 200 mg/kg, po administered as single dose measured after 48 hrs; format: organism-based; conditions: in vivo; in short: as §1
Mus musculus [11] = assay: Toxicity in Swiss Webster mouse assessed as effect on animal behavior at 200 mg/kg, po administered as single dose measured after 48 hrs; format: organism-based; conditions: in vivo; in short: as §1
Mus musculus [12] = assay: Toxicity in Swiss Webster mouse assessed as effect on skin at 200 mg/kg, po administered as single dose measured after 48 hrs; format: organism-based; conditions: in vivo; in short: as §1
Mus musculus [13] = assay: Toxicity in Swiss Webster mouse assessed as effect on lung weight at 200 mg/kg, po administered as single dose measured after 48 hrs; format: organism-based; conditions: in vivo; in short: as §1
Mus musculus [14] = assay: Toxicity in Swiss Webster mouse assessed as effect on spleen weight at 200 mg/kg, po administered as single dose measured after 48 hrs; format: organism-based; conditions: in vivo; in short: as §1
[15] = biological target: Sterol 14-alpha demethylase (Trypanosoma cruzi (strain CL Brener)) (UniProt Q7Z1V1); assay: Inhibition of Trypanosoma cruzi Y CYP51 expressed in Escherichia coli using [3-3H]-eburicol as substrate after 60 mins by LC-MS analysis
In short: (§4)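 Reconstituted reaction: 1 μM purified CYP51, 2 μM T. brucei NADPH-P450 reductase, 100 μM dilauroylphosphatidylcholine, isocitrate dehydrogenase/isocitrate regeneration, 50 mM K phosphate pH 7.2, 10% glycerol. [3-3H]sterol substrate at 50 μM final (eburicol for T. cruzi; obtusifoliol for T. brucei and L. infantum) with inhibitor at 1.1 μM final. Preincubate 60 s at 37 °C, start with 100 μM NADPH, run 60 min, EtOAc extraction. Gives % inhibition of 14α-demethylation, triplicate, mean ± SD.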

[16] = Lipophilicity, log P of the compound; format: physicochemical; conditions: octanol/water
[17] = Drug uptake in BALB/c mouse blood at 25 mg/kg, po via gavage measured after 4 hrs post dose by […]; format: ADME, organism-based; conditions: read-out: Drug uptake; in short: as §2
[18] = biological target: Putative lanosterol 14-alpha-demethylase (Leishmania infantum) (UniProt A2TEF2); assay: Inhibition of Leishmania infantum CYP51 expressed in Escherichia coli using [3-3H]-obtusifoliol as substrate after 60 mins by LC-MS analysis; in short: as §4
[19] = Drug uptake in BALB/c mouse spleen at 25 mg/kg, po via gavage measured after 4 hrs post dose by […]; format: ADME, organism-based; conditions: read-out: Drug uptake; in short: as §2
[20] = Intrinsic clearance in human liver microsomes at 1 uM preincubated for 5 mins followed by NADPH addition and measured after 45 mins by LC/MS/MS analysis; format: ADME, microsome; conditions: read-out: CLH
[21] = Drug uptake in BALB/c mouse lungs at 25 mg/kg, po via gavage measured after 4 hrs post dose by […]; format: ADME, organism-based, Lung; conditions: read-out: Drug uptake; in short: as §2
Mus musculus [22] = assay: Toxicity in Swiss Webster mouse assessed as effect on heart weight at 200 mg/kg, po administered as single dose measured after 48 hrs; format: organism-based; conditions: in vivo; in short: as §1
Mus musculus [23] = assay: Toxicity in Swiss Webster mouse assessed as effect on neurological conditions at 200 mg/kg, po administered as single dose measured after 48 hrs; format: organism-based; conditions: in vivo; in short: as §1
Mus musculus [24] = assay: Toxicity in Swiss Webster mouse assessed as effect on liver weight at 200 mg/kg, po administered as single dose measured after 48 hrs; format: organism-based; conditions: in vivo; in short: as §1
[25] = biological target: Putative lanosterol 14-alpha-demethylase (Leishmania infantum, UniProt A2TEF2); assay: Binding affinity to Leishmania infantum CYP51 expressed in Escherichia coli
In short: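 Purified E. coli-expressed L. infantum CYP51 at 0.5 μM is titrated with ligand at 0.1–1 μM in 5 cm path cuvettes. Difference-spectrum absorbance change Δ(A430−A411) is plotted against ligand concentration. Apparent Kd comes from a Morrison (quadratic) tight-binding fit by nonlinear regression.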

[26] = Hepatic clearance in human liver microsomes at 1 uM preincubated for 5 mins followed by NADPH addition and measured after 45 mins by LC/MS/MS analysis; format: ADME, microsome
Trypanosoma cruzi [27] = assay: Antiparasitic activity against GFP-expressing Trypanosoma cruzi Y amastigote formss infected in cardiomyocytes assessed as reduction in rate of parasite multiplication within infected cardiomyocytes measured at 72 hrs post infection by fluorescence microscopy; format: functional, organism-based; in short: as §3
[28] = Drug uptake in BALB/c mouse brain at 25 mg/kg, po via gavage measured after 4 hrs post dose by […]; format: ADME, organism-based; conditions: read-out: Drug uptake; in short: as §2
Mus musculus [29] = assay: Toxicity in Swiss Webster mouse assessed as effect on kidney weight at 200 mg/kg, po administered as single dose measured after 48 hrs; format: organism-based; conditions: in vivo; in short: as §1

Sequence of Sterol 14-alpha demethylase (Trypanosoma cruzi (strain CL Brener)) (Q7Z1V1 whole entry, looked up): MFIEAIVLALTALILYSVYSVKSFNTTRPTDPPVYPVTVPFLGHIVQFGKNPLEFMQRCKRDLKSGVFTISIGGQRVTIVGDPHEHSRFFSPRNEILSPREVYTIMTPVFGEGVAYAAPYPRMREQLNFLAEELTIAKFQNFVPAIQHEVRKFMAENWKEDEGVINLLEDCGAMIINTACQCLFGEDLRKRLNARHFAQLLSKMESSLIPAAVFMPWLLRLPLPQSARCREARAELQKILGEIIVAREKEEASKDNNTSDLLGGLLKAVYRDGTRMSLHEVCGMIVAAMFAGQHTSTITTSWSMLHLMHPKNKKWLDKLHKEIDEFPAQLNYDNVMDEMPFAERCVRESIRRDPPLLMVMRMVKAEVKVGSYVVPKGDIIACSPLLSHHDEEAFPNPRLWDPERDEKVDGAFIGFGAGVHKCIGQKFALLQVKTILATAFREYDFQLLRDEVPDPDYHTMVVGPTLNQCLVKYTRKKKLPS
Sequence of Putative lanosterol 14-alpha-demethylase (A2TEF2 whole entry): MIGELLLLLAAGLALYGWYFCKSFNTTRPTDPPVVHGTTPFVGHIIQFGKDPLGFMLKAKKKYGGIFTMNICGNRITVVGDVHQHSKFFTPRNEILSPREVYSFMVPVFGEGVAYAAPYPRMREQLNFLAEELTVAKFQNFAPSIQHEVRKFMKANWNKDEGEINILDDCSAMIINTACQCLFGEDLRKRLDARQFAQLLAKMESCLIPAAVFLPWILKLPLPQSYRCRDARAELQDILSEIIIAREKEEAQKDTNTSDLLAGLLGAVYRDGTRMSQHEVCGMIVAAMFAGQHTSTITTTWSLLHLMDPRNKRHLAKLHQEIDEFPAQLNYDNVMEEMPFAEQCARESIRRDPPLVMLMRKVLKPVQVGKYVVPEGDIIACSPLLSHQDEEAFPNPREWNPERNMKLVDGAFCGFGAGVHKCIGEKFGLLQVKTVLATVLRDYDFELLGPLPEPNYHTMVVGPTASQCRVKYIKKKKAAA
Sequence of Putative lanosterol 14-alpha-demethylase (Leishmania infantum) (A2TEF2 1-480): as the sequence (A2TEF2 whole entry) above

For `O=C(N[C@@H](Cn1ccnc1)c1c(F)cc(-c2ccc(F)cc2)cc1F)c1ccc(-c2nnc(-c3ccccc3)o2)cc1`, which NOAEL (Mus musculus [1]) is on record?
The NOAEL was greater than 200 mg/kg.

And the CLint scaled at 1 µM [2]?
The CLint scaled at 1 µM was 55.8 mL/min/kg.

What about the CLhep predicted at 1 µM [3] of the same molecule?
The CLhep predicted at 1 µM was 65.2 mL/min/kg.

And the concentration at 4 h [4]?
The concentration at 4 h was 56 µM.

And the t1/2 [5]?
Its t1/2 is 23 min.

And the Cmax [6]?
The Cmax was 25 µM.

And the t1/2 [7]?
Its t1/2 is 64 min.

And the concentration at 4 h [8]?
The concentration at 4 h was 120 µM.

And the EC50 (Trypanosoma cruzi [9])?
Its EC50 is 0.5 nM.

What about the Activity (Mus musculus [10]) of the same molecule?
The Activity was “Non-Toxic”.

What about the Activity (Mus musculus [11]) of the same molecule?
Its Activity is “Non-Toxic”.

And the Activity (Mus musculus [12])?
The Activity was “Non-Toxic”.

What about the Activity (Mus musculus [13]) of the same molecule?
Its Activity is “Non-Toxic”.

And the Activity (Mus musculus [14])?
The Activity was “Non-Toxic”.

What about the inhibition [15] of the same molecule?
The inhibition was “Active”.

And the logP [16]?
The logP was 5.6.

And the concentration at 4 h [17]?
The concentration at 4 h was 25 µM.

What about the inhibition [18] of the same molecule?
Its inhibition is “Active”.

What about the concentration at 4 h [19] of the same molecule?
Its concentration at 4 h is 63 µM.

And the CLint scaled at 1 µM [20]?
Its CLint scaled at 1 µM is 19.4 mL/min/kg.

And the concentration at 4 h [21]?
The concentration at 4 h was 57 µM.

What about the Activity (Mus musculus [22]) of the same molecule?
Its Activity is “Non-Toxic”.

What about the Activity (Mus musculus [23]) of the same molecule?
The Activity was “Non-Toxic”.

And the Activity (Mus musculus [24])?
The Activity was “Non-Toxic”.

What about the Kd [25] of the same molecule?
Its Kd is 24 nM.

And the CLhep predicted at 1 µM [26]?
Its CLhep predicted at 1 µM is 10.1 mL/min/kg.

What about the EC50 (Trypanosoma cruzi [27]) of the same molecule?
The EC50 was 1 nM.

What about the concentration at 4 h [28] of the same molecule?
Its concentration at 4 h is 3 µM.

What about the Activity (Mus musculus [29]) of the same molecule?
The Activity was “Non-Toxic”.
